According to ChEMBL document CHEMBL4052787, “Development of novel LP1-based analogues with enhanced delta opioid receptor profile” (Bioorg Med Chem, 2017):
Active and inactive are the calls of the source. The calls are words filed in the database; no cut-off is given here.

Legend:
[1] = target: Kappa-type opioid receptor (Cavia porcellus, UniProt P41144); experiment: Displacement of [3H]-(+)-U69,593 from KOR in guinea pig brain membranes by liquid scintillation counting analysis; type: cell membranes, Membrane
Chain of Kappa-type opioid receptor (P41144 whole entry): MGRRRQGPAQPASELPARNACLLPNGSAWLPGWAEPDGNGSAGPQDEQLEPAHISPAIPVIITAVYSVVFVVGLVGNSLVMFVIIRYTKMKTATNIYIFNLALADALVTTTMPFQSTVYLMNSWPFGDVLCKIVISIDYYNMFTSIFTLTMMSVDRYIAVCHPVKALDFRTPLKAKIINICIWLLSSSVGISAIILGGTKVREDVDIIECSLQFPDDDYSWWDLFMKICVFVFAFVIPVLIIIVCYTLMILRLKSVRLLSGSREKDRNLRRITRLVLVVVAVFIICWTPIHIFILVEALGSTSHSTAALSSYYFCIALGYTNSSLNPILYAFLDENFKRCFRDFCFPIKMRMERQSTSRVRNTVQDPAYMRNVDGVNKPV
Method in brief: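 Guinea pig brain membranes (0.5 mg/ml) incubated 30 min at 30 °C with 1 nM [3H]-(+)-U69,593. Compounds tested from 10^-11 to 10^-5 M. Nonspecific binding with 10 μM unlabeled naloxone. GF/B filtration, liquid scintillation counting. Ki calculated; means of three experiments, each in duplicate.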

[2] = target: Mu-type opioid receptor (Rattus norvegicus, UniProt P33535); experiment: Displacement of [3H]-DAMGO from MOR in rat brain membranes by liquid scintillation counting analysis; type: cell membranes, Membrane
Chain of Mu-type opioid receptor (P33535 whole entry): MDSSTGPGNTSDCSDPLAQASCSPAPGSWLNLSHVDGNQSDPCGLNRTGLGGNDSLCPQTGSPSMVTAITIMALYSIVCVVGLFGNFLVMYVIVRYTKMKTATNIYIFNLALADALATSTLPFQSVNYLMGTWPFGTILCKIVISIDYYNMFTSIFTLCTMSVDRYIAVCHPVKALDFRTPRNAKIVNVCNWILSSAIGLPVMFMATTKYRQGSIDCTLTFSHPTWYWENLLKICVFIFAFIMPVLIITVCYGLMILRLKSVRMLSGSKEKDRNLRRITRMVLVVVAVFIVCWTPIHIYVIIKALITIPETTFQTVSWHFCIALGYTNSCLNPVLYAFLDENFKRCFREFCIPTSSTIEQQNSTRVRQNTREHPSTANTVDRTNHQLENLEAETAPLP
Method in brief: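 Rat brain membranes, 0.4 mg/ml protein, incubated 45 min at 35 °C with 1 nM [3H]-DAMGO in 50 mM Tris-HCl pH 7.4. Filtration on PEI-presoaked GF/B filters, scintillation counting. Ki calculated; three experiments, each in duplicate.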

[3] = tested on: Rattus norvegicus; experiment: Antinociceptive activity in rat assessed as reduction in response to heat administered ip measured 240 mins post dose by tail-flick test; type: functional, organism-based
[4] = target: Kappa-type opioid receptor (Cavia porcellus) (UniProt P41144); experiment: Potency index, ratio of LP1 Ki to compound Ki for KOR in guinea pig brain membranes; type: cell membranes; conditions: Membrane
Chain of Kappa-type opioid receptor (Cavia porcellus) (P41144 whole entry): as the sequence (P41144 whole entry) above

[5] = species on record: Mus musculus; experiment: Antagonist activity at DOR in CD-1 mouse vasa deferentia assessed as inhibition of electrically induced contractions after 5 mins by measuring ratio of IC50 for test compounds in presence and absence of […]
Method in brief: (§1)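 Isolated tissue (ileum for MOR/KOR, vas deferens for DOR) pre-incubated with a 1 μM selective antagonist (NLX or NTI 20 min; norBNI 30 min), then agonist curves repeated. Ke from ratio of IC50 with and without antagonist, by single dose method. Mean ± SEM of four independent tissues.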

[6] = tested on: Rattus norvegicus; experiment: Antinociceptive activity in rat assessed as reduction in response to heat administered ip measured 45 to 180 mins post dose by tail-flick test; type: functional, organism-based
[7] = target: Kappa-type opioid receptor (Cavia porcellus) (UniProt P41144); experiment: Antagonist activity at KOR in Dunkin-Hartley guinea pig ileum assessed as inhibition of electrically induced contractions after 5 mins by measuring ratio of IC50 for test compounds in presence and absence of nBNI; method in brief: as §1
[8] = tested on: Rattus norvegicus; experiment: Antinociceptive activity in rat assessed as reduction in response to heat administered ip measured 60 mins post dose by tail-flick test; type: functional
[9] = species on record: Rattus norvegicus; experiment: Antinociceptive activity in rat assessed as reduction in response to heat pretreated with naloxone for 30 mins prior to compound treatment by tail-flick test; type: functional
[10] = target: Delta-type opioid receptor (Rattus norvegicus, UniProt P33533); experiment: Displacement of [3H]-DPDPE from DOR in rat brain membranes by liquid scintillation counting analysis; type: cell membranes, Membrane
Chain of Delta-type opioid receptor (P33533 whole entry): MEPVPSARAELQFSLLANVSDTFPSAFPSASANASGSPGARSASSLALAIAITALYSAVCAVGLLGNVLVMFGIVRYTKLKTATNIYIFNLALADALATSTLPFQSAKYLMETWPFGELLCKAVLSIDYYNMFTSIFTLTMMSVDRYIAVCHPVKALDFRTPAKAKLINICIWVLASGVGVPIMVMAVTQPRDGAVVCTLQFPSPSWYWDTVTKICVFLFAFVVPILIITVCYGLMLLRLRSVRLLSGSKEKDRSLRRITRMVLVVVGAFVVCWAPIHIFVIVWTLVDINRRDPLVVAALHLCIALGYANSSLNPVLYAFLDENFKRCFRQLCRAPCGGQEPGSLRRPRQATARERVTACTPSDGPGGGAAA
Method in brief: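 Rat brain membranes at 0.5 mg/ml protein, 45 min at 35 °C with 2 nM [3H]-DPDPE in 50 mM Tris-HCl pH 7.4. Competitor range 10^-11 to 10^-5 M. Nonspecific binding with 10 μM naloxone. Filtered through PEI-soaked GF/B, scintillation counted. Ki derived; three separate experiments in duplicate.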

[11] = species on record: Rattus norvegicus; experiment: Ratio of Ki for DOR in rat brain membranes to Ki for MOR in rat brain membranes; type: cell membranes
Method in brief: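 Ratio of Ki values: DOR Ki (rat brain, [3H]-DPDPE, 2 nM) divided by MOR Ki (rat brain, [3H]-DAMGO, 1 nM), both from 45 min, 35 °C competition binding in 50 mM Tris-HCl pH 7.4.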

[12] = Ratio of Ki for KOR in guinea pig brain membranes to Ki for MOR in rat brain membranes; type: cell membranes
Method in brief: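 Ratio of KOR Ki (guinea pig brain, 1 nM [3H]-(+)-U69,593, 30 min at 30 °C) to MOR Ki (rat brain, 1 nM [3H]-DAMGO, 45 min at 35 °C).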

[13] = target: mu/kappa opioid receptor (Cavia porcellus, UniProt P41144+P97266); experiment: Agonist activity at MOR/KOR in Dunkin-Hartley guinea pig ileum assessed as inhibition of electrically induced contractions after 5 mins
Method in brief: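 Guinea pig ileum longitudinal muscle/myenteric plexus strips from male guinea pigs (200–300 g), 2 g load. Transmural single pulses 0.1 Hz, 0.3 ms, 200 mA. After 60–90 min equilibration in Krebs, compounds added cumulatively, at least 5 min each. Percent inhibition of contraction; IC50 by linear regression of log concentration–effect curves, at least three trials.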

[14] = Agonist activity at DOR in CD-1 mouse vasa deferentia assessed as inhibition of electrically induced contractions after 5 mins
Method in brief: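 Mouse vas deferens at 0.5 g tension; after equilibration, pulses 20 Hz, 0.5 ms, 1 s duration every 40 s. After 60 min equilibration in Krebs, cumulative compound additions, minimum 5 min apart. Contraction inhibition as percent of baseline; IC50 from linear regression of log concentration–effect curves, at least three trials.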

[15] = target: Mu-type opioid receptor (Cavia porcellus) (UniProt P97266); experiment: Antagonist activity at MOR in Dunkin-Hartley guinea pig ileum assessed as inhibition of electrically induced contractions after 5 mins by measuring ratio of IC50 for test compounds in presence and absence of NLX; method in brief: as §1
Chain of Mu-type opioid receptor (Cavia porcellus) (P97266 whole entry): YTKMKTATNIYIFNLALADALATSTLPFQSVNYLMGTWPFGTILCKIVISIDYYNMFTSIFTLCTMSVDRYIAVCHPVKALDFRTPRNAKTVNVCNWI

COC(CN1CC[C@@]2(C)c3cc(O)ccc3C[C@@H]1[C@@H]2C)c1ccccc1 (stereo partly specified)
Ki [1]: 15.2 nM | Ki [2]: 1.08 nM | Activity [3]: Dose-dependent effect | Ratio Ki [4]: 7 | Ke [5]: 3.9 nM | Activity [6]: Active | Ke [7]: > 3000 nM | ED50 ([8]; 1 h): 0.9 mg/kg | Activity [9]: inactive | Ki [10]: 6.6 nM | Ratio Ki [11]: 6.1 | Ratio Ki [12]: 14.1 | IC50 [13]: 21.5 nM | IC50 [14]: 4.4 nM | Ke [15]: 19 nM

C[C@H]1[C@H]2Cc3ccc(O)cc3[C@]1(C)CCN2C[C@@H](O)c1ccccc1
Ki [1]: 2.22 nM | Ki [2]: 0.5 nM | Activity [3]: Dose-dependent effect | Ratio Ki [4]: 49 | Ke [5]: 5.4 nM | Ke [7]: 9 nM | Activity [9]: inactive | Ki [10]: 0.8 nM | Ratio Ki [11]: 1.6 | Ratio Ki [12]: 4.44 | IC50 [13]: 9.9 nM | IC50 [14]: 11.8 nM | Ke [15]: 21 nM

C[C@H]1[C@H]2Cc3ccc(O)cc3[C@]1(C)CCN2C[C@H](O)c1ccccc1
Ki [1]: 7.3 nM | Ki [2]: 2.47 nM | Activity [3]: Dose-dependent effect | Ratio Ki [4]: 15 | Ke [5]: 4 nM | Ke [7]: 20 nM | Activity [9]: inactive | Ki [10]: 9.6 nM | Ratio Ki [11]: 3.88 | Ratio Ki [12]: 2.95 | IC50 [13]: 49.2 nM | IC50 [14]: 10.8 nM | Ke [15]: 35 nM

C[C@H]1[C@H]2Cc3ccc(O)cc3[C@]1(C)CCN2CC(C)(O)c1ccccc1 (stereo partly specified)
Ki [1]: 10.5 nM | Ki [2]: 60 nM | Ratio Ki [4]: 10 | Ki [10]: 160 nM | Ratio Ki [11]: 2.66 | Ratio Ki [12]: 0.17 | IC50 [13]: 194.4 nM | IC50 [14]: 794 nM

CN1CC[C@]23c4c5ccc(O)c4O[C@H]2[C@@H](O)C=C[C@H]3[C@H]1C5
Activity [8]: inactive

C[C@H]1[C@H]2Cc3ccc(O)cc3[C@]1(C)CCN2CCC(=O)Nc1ccccc1
Ke [7]: 10.8 nM | Ratio Ki [11]: 33.8 | Ratio Ki [12]: 132 | IC50 [13]: 1.9 nM | IC50 [14]: 1240 nM | Ke [15]: 2.3 nM
